NadD inh: inhibitors of S. aureus NadD, primary screen, biochemical, colorimetric, uHTS; purified NadD enzyme, colorimetric absorbance read-out; inhibition, % at 20 µM; 0.78% of 360,000 active; AID 602399, 2012; in the data active = inhibition above about 26%
ABHD5-PLIN5 inh: ABHD5-PLIN5 interaction inhibitors, primary screen, cell lysate, split luciferase complementation, luminescence; 0.78% of 360,000 active; Split G. princeps luciferase complementation, 4 h; Perilipin-5 (Homo sapiens) + 1-acylglycerol-3-phosphate O-acyltransferase ABHD5 (Homo …; inhibition, % at 4 µM;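 active = inhibition above the mean inhibition across every tested compound plus 3 SD, cut at about 22% in these data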;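 note: 0% = DMSO only wells and the 100% control is not disclosed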
XiGFP reactiv: activators of inactive X chromosome reactivation, primary screen, imaging, XiGFP fibroblasts, GFP high-content imaging, set 2. 0.055% of 360,000 active. activation, % at 7.58 µM. AID 743238, 2013. XiGFP mouse fibroblasts, % GFP-positive cells imaging, 3 d; cells co-treated with 5-aza-dC sensitizer; scaled so ellipticine positive control = 100%;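 active = mean normalized replicate activation at least 10% and every replicate at or above 10%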;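 note: 0% = median of on-plate neutral control wells and 100% = ellipticine 6 µM median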
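Material: SV40-immortalized XiGFP fibroblast cells, line 68-5-11 | Buffer or medium: DMEM containing 5-aza-dC | Dosing: One concentration, pinned | Times: 3 d treatment, 15 min room-temperature fixation | Controls: Ellipticine 6 µM positive control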
Rin1-Abl PPI inh: inhibitors of Rin1-Abl protein binding, primary screen, biochemical, TR-FRET. Tyrosine-protein kinase ABL1 (Homo sapiens) + Ras and Rab interactor 1 (Homo sapiens), …. inhibition, % at 7.35 µM. 0.4% of 360,000 active; in the data active = inhibition above about 5%, passing the limit was not always enough
Rpn11 inh: Rpn11 (PSMD14) deubiquitinase inhibitors, primary screen, biochemical, fluorescence polarization, uHTS | 0.59% of 360,000 active | human 26S proteasome, Ub4-pepOG fluorescence polarization; 20S core pre-blocked with epoxomicin | inhibition, % at 20 µM | 26S proteasome non-ATPase regulatory subunit 14 (Homo sapiens), O00487;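 active = inhibition at 20 µM, scaled to each plate's controls, above about 33%, limit read from the data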
Rin1-Abl confirm: Rin1-Abl binding inhibitor retest, confirmation, biochemical, TR-FRET; shares compounds with Rin1-Abl PPI inh; purified proteins; inhibition, % at 7.35 µM; 49% of 1,300 active; AID 602124, 2011
GFP quench-1: GFP fluorescence inhibitors and quenchers, artefact control for Rin1-Abl interaction inhibitor project, biochemical; 8.5% of 1,300 active; shares compounds with Rin1-Abl PPI inh; inhibitors/quenchers counterscreen; inhibition, % at 6.75 µM;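 note: ABL1-eGFP fusion protein alone without its partner RIN1-SBP; 0% = protein with vehicle and 100% = wells lacking protein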
GFP quench dose: GFP fluorescence inhibitors and quenchers, dose response, artefact control for Rin1-Abl interaction inhibitor project, biochemical. AID 602182, 2012. IC50, µM. shares compounds with Rin1-Abl PPI inh. GFP fluorescence interference/quenching counterscreen. 230 tested, under 10 active; call rule not given here;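 note: ABL1-eGFP fusion protein alone without its RIN1 binding partner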
GFP quench-2: GFP fluorescence inhibitors and quenchers, late-stage follow-up, artefact control for Rin1-Abl interaction inhibitor project, biochemical, dose response. shares compounds with Rin1-Abl PPI inh. 25 tested, under 10 active. IC50, µM. GFP fluorescence quenching counterscreen; call rule not given here
ABHD5-PLIN5 conf: ABHD5-PLIN5 interaction inhibitors, confirmation, biochemical, luminescence | shares compounds with ABHD5-PLIN5 inh | inhibition, % at 4 µM | 67% of 2,200 active | AID 651612, 2012; in the data active = inhibition above about 23%;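 note: 0% = DMSO vehicle wells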
HNF4 split-luc: HNF4 dimerization inhibitors, counter-screen for ABHD5-PLIN5 interaction inhibitor project, biochemical, split-luciferase complementation, luminescence; AID 651674, 2012; shares compounds with ABHD5-PLIN5 inh; 77% of 2,200 active; inhibition, % at 4 µM;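 active = mean inhibition across replicate wells exceeding the computed hit threshold, cut at about 13% in these data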;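 note: light from luciferase halves that rejoin when HNF4 fusion proteins dimerize; 0% = DMSO only wells and the 100% control is not given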
* hit, by the source's call; / = no result shown. This is a sample that favours compounds with a hit; in the whole collection about 1.9% have one here. Cut-off read from the data, not from the text of the source, unless noted: active = inhibition above about 6.5%; inactive = the rest.

SMILES | NadD inh | ABHD5-PLIN5 inh | XiGFP reactiv | Rin1-Abl PPI inh | Rpn11 inh | Rin1-Abl confirm | GFP quench-1 | others
O=c1[nH]c2ccccc2n1C1CCN(C(c2nnnn2C2CCCC2)C2CC2)CC1 (stereo not given) | -4 | 2 | 0 | 31* | -4 | 23* | 0 | GFP quench dose=>68
O=c1c2ccccc2[se]n1-c1ccccc1 | 6 | 81* | 0 | -1 | -1 | / | / | ABHD5-PLIN5 conf=88*;HNF4 split-luc=110*
CCOC(=O)N1CCC(NC(=O)CCc2nc(C3=CCN(C)CC3)no2)CC1 | 4 | 6 | 0 | 70* | 4 | 50* | 0 | GFP quench dose=>68;GFP quench-2=>68
O=c1[nH]c2ccccc2n1C1CCN(C(c2nnnn2C2CCCCC2)C2CC2)CC1 (stereo not given) | 8 | 1 | 0 | 74* | 0 | 74* | -1 | GFP quench dose=>68
CN1C(=O)/C(=C/c2ccc(Cl)s2)C(=O)NC1=S | 19 | -6 | 0 | -2 | 29 | / | /
O=c1[nH]c2ccccc2n1C1CCN(C(CCc2ccccc2)c2nnnn2C2CCCCC2)CC1 (stereo not given) | 19 | 5 | 0 | 27* | 0 | 14* | 0
COc1cc(/C=C2\C(=O)NC(=O)N(c3ccccc3)C2=O)c([N+](=O)[O-])cc1OC | -4 | 10 | 0 | -3 | -4 | / | /
COC(=O)[C@H]1[C@H](CO)[C@H]2Cn3c(ccc(-c4ccccc4)c3=O)[C@@H]1N2S(=O)(=O)c1ccccc1C | / | / | 0 | / | / | / | /
CSCCC(c1nnnn1C1CCCCC1)N1CCC(n2c(=O)[nH]c3ccccc32)CC1 (stereo not given) | 1 | 2 | 0 | 53* | -4 | 44* | -2 | GFP quench dose=>68
O=C(Cc1ccccc1)N1CCCCN2[C@@H](CO)[C@@H](c3ccc(-c4ccccc4)cc3)[C@@H]2C1 | / | / | 0 | / | / | / | /
CSCCC(c1nnnn1C1CCCC1)N1CCC(n2c(=O)[nH]c3ccccc32)CC1 (stereo not given) | -2 | 3 | 0 | 19* | 6 | 20* | -2 | GFP quench dose=>68
Clc1ccc2c(c1)C(OC1CN3CCC1CC3)c1ccccc1CS2 (stereo not given) | -4 | 21 | 0 | 9.7* | -14 | 3 | 0
CN(C)CC(C(=O)Cc1ccccc1)c1ccccc1 (stereo not given) | -1 | 37* | 0 | -1 | -5 | / | / | ABHD5-PLIN5 conf=16;HNF4 split-luc=92*
CC=Cc1ccc2n(c1=O)C[C@H]1[C@H](CO)[C@@H](C(=O)N(C)C)N[C@@H]21 (mixture of isomers) | / | / | 0 | / | / | / | /
CCCN1CCc2cccc3c2[C@H]1Cc1ccc(O)c(O)c1-3 | 2 | 2 | / | 12* | -8 | 6 | 8.6*
COc1cc2c(cc1/C=C/[N+](=O)[O-])OCO2 | -2 | 66* | 0 | -3 | -10 | / | / | ABHD5-PLIN5 conf=96*;HNF4 split-luc=101*
CN1C(=O)C(=Cc2coc3ccccc3c2=O)C(=O)N(C)C1=O | 7 | 12 | 0 | 1 | 14 | / | /
Cc1ccccc1-c1ccc([C@@H]2[C@H]3CN(C(=O)Cc4ccccn4)CCCCN3[C@H]2CO)cc1 | / | / | 0 | / | / | / | /
Cc1ccc(/C=C2\C(=O)NC(=S)N(c3cccc(F)c3)C2=O)o1 | 7 | 4 | 0 | 2 | / | / | /
CN(C)C1C(=O)C(C(N)=O)=C(O)C2(O)C(=O)C3=C(O)c4c(O)cccc4C(C)(O)C3C(O)C12 (stereo not given) | 1 | 7 | 0 | 25* | / | 3 | 2
CCOC(=O)c1c(NS(=O)(=O)c2ccccc2)n(CCCOC)c2nc3ccccc3nc12 | 9 | -6 | 2 | 33* | 4 | 1 | 0
COC(=O)[C@@H]1[C@@H](CO)[C@@H]2Cn3c(ccc(-c4cccnc4)c3=O)[C@H]1N2S(=O)(=O)c1ccccc1F | / | / | 0 | / | / | / | /
O=c1[nH]c(=O)n(-c2ccc(Br)cc2)c(O)c1C=NC(CO)(CO)CO | -2 | -4 | 0 | 6.0* | 8 | -1 | -1
O=C1CNC[C@@H]2[C@@H](c3ccc(Br)cc3)[C@@H](CO)N12 | / | / | 0 | / | / | / | /
CN1C(=O)C(=Cc2cn(CC(=O)N3CCCCC3)c3ccccc23)C(=O)N(C)C1=O | 3 | 18 | / | 2 | 28 | / | /
SMILES | NadD inh | ABHD5-PLIN5 inh | XiGFP reactiv | Rin1-Abl PPI inh | Rpn11 inh | Rin1-Abl confirm | GFP quench-1 | others
COC(=O)[C@H]1[C@H](CO)[C@H]2Cn3c(ccc(-c4ccccc4F)c3=O)[C@@H]1N2Cc1ccncc1 | / | / | 0 | / | / | / | /
COc1cccc(CN2CC3(C2)[C@H](c2ccccc2)[C@H](CO)N3C(=O)Cc2ccccc2)c1 | / | / | 0 | / | / | / | /
N#Cc1ccc(-c2ccc([C@@H]3[C@H]4CN(C(=O)Cc5ccccc5)CCCCN4[C@H]3CO)cc2)cc1 | / | / | 0 | / | / | / | /
COC(=O)[C@H]1[C@H](CO)[C@H]2Cn3c(ccc(-c4ccc(F)cc4)c3=O)[C@@H]1N2Cc1ccccc1 | / | / | 0 | / | / | / | /
C=Cc1cc(OC)c2c(c1)c(=O)oc1c2cc(OC)c2c(O)ccc(C3OC(C)C(O)C(C)(O)C3O)c21 (stereo not given) | 22 | 7 | 2 | 22* | -10 | -5 | 1
Cc1nc2c(=O)n(C)c(=O)nc-2n(C)n1 | -3 | -47 | / | 37* | 3 | 45* | 0 | GFP quench dose=>68
CN1C(=O)C(=Cc2ccccc2Oc2ccc(Cl)cc2)C(=O)N(C)C1=O | 3 | 32* | / | 4 | 8 | / | / | ABHD5-PLIN5 conf=55*;HNF4 split-luc=52*
CC(C)(C)n1nnnc1C(CCc1ccccc1)N1CCC(n2c(=O)[nH]c3ccccc32)CC1 (stereo not given) | 12 | 12 | 0 | 17* | -4 | 11* | -1

Screening results as filed in PubChem BioAssay.
